Molecules are shown by their SMILES. Like-named read-outs stand apart in the source and are kept apart here.

Test [1] concerns epidermoid carcinoma (KB, ATCC number CCL-17). As to conditions: read-out: IC50 KB; KB cells; cited from earlier work.
Test [2] has as its system hepatocellular carcinoma (HepG2, ATCC number HB-8065). As to conditions: read-out: IC50 HepG2; HepG2 cells; cited from earlier work.
The subject of test [3] is breast (MCF7, HTB-22™) cancer cell line. The note with it: read-out: IC50 MCF7; MCF7 cells; cited from earlier work.
The subject of test [4] is SK-Lu-1 cells. As to conditions: read-out: IC50 SK-Lu-1; cited from earlier work.
Test [5] concerns human embryonic kidney (HEK-293, ATCC number CRL-1573) cell line. As to conditions: read-out: IC50 Hek-293; non-cancerous Hek-293 cells; cited from earlier work.
Test [6] deals with epidermoid carcinoma (KB, ATCC number CCL-17). Kind of test: MTT cytotoxicity assay, KB cells. Format: cell-based. As to conditions: Homo sapiens, 72 h, read-out: IC50 KB. Summed up: (§1)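 Log-phase cells in DMEM with 7–10% FBS and penicillin/streptomycin (37 °C, 5% CO2) seeded at 3 × 10^4 cells per mL. Exposed 3 days to test compound in DMSO at 1.00, 0.25, 0.0625 and 0.0156 μg mL−1. MTT (5 mg mL−1 stock in 0.1 M PBS, pH 7.4) added for 4 h at 37 °C; formazan dissolved in DMSO, absorbance at 540 nm. Growth inhibition calculated relative to untreated controls.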

The subject of test [7] is hepatocellular carcinoma (HepG2, ATCC number HB-8065). Kind of test: MTT cytotoxicity assay, HepG2 cells. As to conditions: Homo sapiens, HepG2, 72 h, read-out: IC50 HepG2. The class given is cell-based. The method, boiled down: as §1
For test [8], the system named is breast (MCF7, HTB-22™) cancer cell line. Description: MTT cytotoxicity assay, MCF7 cells. The class given is cell-based. The note with it: Homo sapiens, MCF7, 72 h, read-out: IC50 MCF7. The method, boiled down: as §1
Test [9] deals with lung (A549) cancer cell line. Kind of test: MTT cytotoxicity assay, A549 cells. The class given is cell-based. The note with it: Homo sapiens, A549, 72 h, read-out: IC50 A549. The method, boiled down: as §1
For test [10], the system named is human embryonic kidney (HEK-293, ATCC number CRL-1573) cell line. Description: MTT cytotoxicity assay, Hek-293 cells. Format: cell-based. As to conditions: HEK293, 72 h, read-out: IC50 Hek-293. Summed up:
as §1

Test [11] concerns SK-Lu-1 cells. Description: Cell cycle analysis by flow cytometry. The class given is cell-based, human. The note with it: 24 h. Summed up: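 Log-phase SK-LU-1 cells (3 × 10^5 per 25 cm2 flask) treated 24 h with test compound at 0.08, 0.16 or 0.32 μM. Controls: DMSO 0.05%, ellipticine 1.3 μM, vincristine 0.4 and 4 μM. Cells were PBS-washed and fixed in ice-cold 70% ethanol at −20 °C for 2 h. They were then treated with RNase A (1 mg mL−1, 37 °C, 15 min), stained with PI for 30 min and analysed by flow cytometry.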

Test [12] has as its system SK-Lu-1 cells. Description: Annexin V FITC and PI flow cytometry assay for apoptosis. The class given is cell-based, human. The note with it: 24 h; for % Necrotic cells: Annexin-V/PI (Q2-1); for % Late apoptosis cells: Annexin-V/PI (Q2-2); for % Early apoptosis cells: Annexin-V/PI (Q2-4); for % Total apoptosis cells: early + late. The method, boiled down:
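SK-LU-1 cells (3 × 10^5 per 25 cm2 flask; DMEM, 7–10% FBS, penicillin/streptomycin, 37 °C, 5% CO2) exposed 24 h to test compound. Controls: DMSO 0.5%, ellipticine 1.3 μM, vincristine 0.4 and 4 μM. Cells were harvested, washed in cold PBS and resuspended in annexin-binding buffer. They were stained with FITC-annexin V plus PI (100 μg mL−1 working solution) for 15 min at room temperature, then diluted and analysed by flow cytometry.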

On to `O=C1OCC2=C1C(c1ccccc1)C1=C(N2)C(=O)c2ccccc2C1=O` (centres unmarked) [5d, 11-(Phenyl)-4,11-dihydrobenzo[g]furo[3,4-b]quinoline-1,5,10(3H)-trione], for which the IC50 is 1.54 ± 0.01 µM in [1]; < 0.044 µM in test [2]; 1.98 ± 0.04 µM in test [3]; < 0.044 µM with SK-Lu-1 cells [4]; 1.34 ± 0.01 µM in test [5].
Take `O=C1OCC2=C1C(c1ccccc1O)C1=C(N2)C(=O)c2ccccc2C1=O` (centres unmarked) [5h, 11-(2-Hydroxyphenyl)-4,11-dihydrobenzo[g]furo[3,4-b]quinoline-1,5,10(3H)-trione]: the IC50 came out at 0.57 ± 0.02 µM in [6]; 0.63 ± 0.02 µM in test [7]; 1.61 ± 0.03 µM in test [8]; 0.43 ± 0.01 µM in [9]; 2.03 ± 0.06 µM in test [10].
As to `O=C1OCC2=C1C(c1ccc(O)cc1)C1=C(N2)C(=O)c2ccccc2C1=O` (centres unmarked) [5i, 11-(4-Hydroxyphenyl)-4,11-dihydrobenzo[g]furo[3,4-b]quinoline-1,5,10(3H)-trione], the IC50 in [6] is > 2.5 µM; in test [7], > 2.5 µM; in test [8], 2.23 ± 0.06 µM; in test [9], 1.59 ± 0.03 µM; in test [10] it was 6.46 ± 0.15 µM.
With `O=C1OCC2=C1C(c1ccc([N+](=O)[O-])cc1)C1=C(N2)C(=O)c2ccccc2C1=O` (centres unmarked) [5j, 11-(4-Nitrophenyl)-4,11-dihydrobenzo[g]furo[3,4-b]quinoline-1,5,10(3H)-trione], the IC50 in [6] is > 2.5 µM; in [7] it was > 2.5 µM; in [8], > 2.5 µM; in test [9] it was 1.12 ± 0.04 µM; in test [10], 7.17 ± 0.16 µM.
For `N#Cc1ccc(C2C3=C(COC3=O)NC3=C2C(=O)c2ccccc2C3=O)cc1` (centres unmarked) [5k, 4-(1,5,10-Trioxo-1,3,4,5,10,11-hexahydrobenzo[g]furo[3,4-b]quinolin-11-yl)benzonitrile], the 50% inhibitory concentration (IC50) was > 2.5 µM in test [6]; > 2.5 µM in [7]; > 2.5 µM in test [8]; 2.03 ± 0.05 µM in test [9]; > 20 µM in test [10].
Consider `COc1ccc(C2C3=C(COC3=O)NC3=C2C(=O)c2ccccc2C3=O)cc1OC` (centres unmarked) [5l, 11-(3,4-Dimethoxyphenyl)-4,11-dihydrobenzo[g]furo[3,4-b]quinoline-1,5,10(3H)-trione], for which the IC50 was 0.52 ± 0.02 µM in [6]; 0.53 ± 0.02 µM in [7]; 2.28 ± 0.07 µM in test [8]; 1.1 ± 0.02 µM in [9]; 2.23 ± 0.08 µM in test [10].
With `COc1cc(C2C3=C(COC3=O)NC3=C2C(=O)c2ccccc2C3=O)cc(OC)c1OC` (centres unmarked) [5m, 11-(3,4,5-Trimethoxyphenyl)-4,11-dihydrobenzo[g]furo[3,4-b]quinoline-1,5,10(3H)-trione], the IC50 in test [6] came to 0.02 ± 0.01 µM; in [7], 0.02 ± 0.01 µM; in [8], 0.12 ± 0.03 µM; in test [9], 0.62 ± 0.02 µM; in [10], 0.03 ± 0.01 µM.
Regarding `O=C1OCC2=C1C(c1cccnc1)C1=C(N2)C(=O)c2ccccc2C1=O` (centres unmarked) [5n, 11-(Pyridin-3-yl)-4,11-dihydrobenzo[g]furo[3,4-b]quinoline-1,5,10(3H)-trione], the 50% inhibitory concentration (IC50) in test [6] was 0.62 ± 0.01 µM; in [7], > 2.5 µM; in test [8], 1.96 ± 0.04 µM; in [9], 0.61 ± 0.02 µM; in [10], 1.81 ± 0.05 µM.
The corresponding values for `O=C1OCC2=C1C(c1ccc(Br)cn1)C1=C(N2)C(=O)c2ccccc2C1=O` (centres unmarked) [5o, 11-(5-Bromopyridin-2-yl)-4,11-dihydrobenzo[g]furo[3,4-b]quinoline-1,5,10(3H)-trione] are > 2.5 µM, > 2.5 µM, > 2.5 µM, > 2.5 µM and > 20 µM.
As to `Cc1c2ccncc2c(C)c2c1[nH]c1ccccc12` [Ellipticine, reference compound], the IC50 in [6] is 1.15 ± 0.01 µM. Also, the IC50 in [7] came to 1.51 ± 0.05 µM. Moreover, the IC50 in [8] is 1.82 ± 0.03 µM. Also, the IC50 in [9] was determined as 1.6 ± 0.02 µM. Besides, in [10], the IC50 is 6.18 ± 0.11 µM. For the same compound, in the test with SK-Lu-1 cells [11] (SK-LU-1, 1.3 μM), the “Percentage of cell by phases, % G0/G1” value amounted to 10.09%; the “Percentage of cell by phases, % G2/M” value was 71.29%; the “Percentage of cell by phases, % S” value is on record as 12.52%. Moreover, in the test with SK-Lu-1 cells [12] (SK-LU-1, 1.3 μM), the “% Necrotic cells” value is listed as 3.00%, the “% Late apoptosis cells” value is on record as 25.71%, the “% Early apoptosis cells” value is 28.22% and the “% Total apoptosis cells” value is 53.93%.
As to `CC[C@]1(O)C[C@H]2CN(CCc3c([nH]c4ccccc34)[C@@](C(=O)OC)(c3cc4c(cc3OC)N(C=O)[C@H]3[C@@](O)(C(=O)OC)[C@H](OC(C)=O)[C@]5(CC)C=CCN6CC[C@]43[C@@H]65)C2)C1` [Vincristine, reference compound], in the test with SK-Lu-1 cells [11] (SK-LU-1, 0.4 μM), the “Percentage of cell by phases, % G0/G1” value turned out to be 52.28%; the “Percentage of cell by phases, % G2/M” value worked out at 6.72%; the “Percentage of cell by phases, % S” value is given as 38.19%. Moreover, in the test with SK-Lu-1 cells [11] (SK-LU-1, 4.0 μM), the “Percentage of cell by phases, % G0/G1” value was determined as 0.07%; the “Percentage of cell by phases, % G2/M” value is given as 82.57%; the “Percentage of cell by phases, % S” value was found to be 13.93%. For the same compound, in the test with SK-Lu-1 cells [12] (SK-LU-1, 0.4 μM), the “% Necrotic cells” value was 4.15%, the “% Late apoptosis cells” value is given as 3.66%, the “% Early apoptosis cells” value amounted to 15.13% and the “% Total apoptosis cells” value was found to be 18.79%. Besides, in the test with SK-Lu-1 cells [12] (SK-LU-1, 4.0 μM), the “% Necrotic cells” value amounted to 3.62%, the “% Late apoptosis cells” value worked out at 4.71%, the “% Early apoptosis cells” value is given as 19.93% and the “% Total apoptosis cells” value turned out to be 24.64%.

The values above are taken from publication PMC9361925 (RSC Advances, 2022).
